Results on 24 molecules are retold here after ChEMBL document CHEMBL3997777, “Pterosin Sesquiterpenoids from Pteris cretica as Hypolipidemic Agents via Activating Liver X Receptors” (J Nat Prod, 2016).

Active and inactive are the calls of the source. No cut-off for these calls is given here.

The species entered for data set [1] is Mus musculus. Description: Activation of LXR in mouse 3T3L1 preadipocytes assessed as decrease in triglyceride level for 3 days measured on day 6. Format: cell-based. The procedure, abridged:
(§1)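 3T3-L1 cells grown in DMEM/10% FBS. Two days post-confluence (day 0), switched to differentiation medium (insulin 2 μg/mL, dexamethasone 100 ng/mL, IBMX 0.5 mM, biotin 10 ng/mL) for 3 days, then insulin-only medium for 3 more days. Compounds in DMSO (<0.1%) present throughout differentiation. Day 6 cells PBS-washed and lysed, TG measured by kit, expressed relative to vehicle; mean ± SD, three independent experiments.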

For data set [2], the species on record is Mus musculus. Briefly: Activation of LXR in mouse 3T3L1 preadipocytes assessed as decrease in triglyceride level up to 10 uM […] measured on day 6 by Oil Red O staining based assay. Format: cell-based. The procedure, abridged:
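3T3-L1 adipocytes differentiated over 6 days (IBMX/dexamethasone/insulin/biotin for 3 days, then insulin only), compound in DMSO present throughout. Day 6 cells fixed in 4% formaldehyde for 1 h at room temperature, then stained with 0.35% Oil Red O stock diluted 3:2 in water for 30 min at 60 °C. Washed, then imaged at 4× magnification.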

Data set [3] is described as follows: Cytotoxicity against HEK293T cells assessed as cell viability at 10 uM after 24 hrs by MTT assay relative to control. Format: cell-based, HEK-293T. The note with it: human, read-out: Activity. Put shortly:
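HEK 293T cells in DMEM/10% FBS at 37 °C, 5% CO2, exposed to compounds at 10 μM for 24 h in triplicate. MTT (2.5 mg/mL) added for 4 h, then DMSO. Absorbance read at 492 nm after 20 min shaking. Survival = (A sample − A blank)/(A control − A blank) × 100%.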
A general note: Tetrazolium assays rely on reduction of a dye to a coloured formazan, in cell work by metabolically active cells.

Data set [4] has as its target T1, Oxysterols receptor LXR-beta (Rattus norvegicus) (UniProt Q62755).
T1 sequence (whole entry): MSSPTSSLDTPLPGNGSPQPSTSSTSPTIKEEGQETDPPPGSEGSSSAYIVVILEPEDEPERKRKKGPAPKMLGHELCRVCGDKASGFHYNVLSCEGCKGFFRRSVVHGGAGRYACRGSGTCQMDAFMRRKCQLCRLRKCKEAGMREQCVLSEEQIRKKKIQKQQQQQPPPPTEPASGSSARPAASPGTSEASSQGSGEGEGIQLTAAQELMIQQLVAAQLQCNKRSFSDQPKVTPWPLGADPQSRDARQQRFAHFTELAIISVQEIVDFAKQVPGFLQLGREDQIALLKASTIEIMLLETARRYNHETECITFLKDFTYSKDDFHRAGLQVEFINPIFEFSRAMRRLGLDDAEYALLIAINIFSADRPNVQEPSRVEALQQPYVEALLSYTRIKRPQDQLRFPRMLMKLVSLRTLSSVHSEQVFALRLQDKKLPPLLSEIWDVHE
Briefly: Activation of rat LXRbeta expressed in HEK293 cells co-expressing human RXRalpha at 10 uM after 20 hrs by luciferase reporter gene assay. It counts as cell-based. Put shortly:
(§2)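 HEK 293T cells seeded at 3 × 10^4/well and attached 12 h. Cotransfected by lipofection with hLXRα or rLXRβ receptor plasmid plus hRXRα, a DR-4 LXRE firefly luciferase reporter and a CMV renilla control. Compounds added 10 h later; 0.1% DMSO vehicle. Luminescence read 20 h after treatment, firefly normalized to renilla, fold over vehicle; mean ± SD, three independent experiments.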
For orientation: In a reporter assay the amount or activity of a reporter protein is the signal.

Data set [5] concerns the target T2, Oxysterols receptor LXR-alpha (Homo sapiens) (UniProt Q13133).
T2 sequence (whole entry): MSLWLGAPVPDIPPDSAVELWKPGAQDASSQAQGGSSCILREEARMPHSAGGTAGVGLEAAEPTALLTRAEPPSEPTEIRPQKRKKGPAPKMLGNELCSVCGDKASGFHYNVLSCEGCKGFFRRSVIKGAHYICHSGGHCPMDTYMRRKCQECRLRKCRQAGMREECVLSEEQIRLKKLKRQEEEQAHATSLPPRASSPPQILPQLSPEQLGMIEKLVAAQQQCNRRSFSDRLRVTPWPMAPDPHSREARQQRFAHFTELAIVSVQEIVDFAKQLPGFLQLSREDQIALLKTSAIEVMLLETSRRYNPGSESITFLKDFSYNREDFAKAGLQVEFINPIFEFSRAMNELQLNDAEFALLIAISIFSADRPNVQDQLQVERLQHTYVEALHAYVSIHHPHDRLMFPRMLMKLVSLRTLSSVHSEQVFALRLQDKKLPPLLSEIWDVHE
Briefly: Activation of human LXRalpha expressed in HEK293 cells co-expressing human RXRalpha at 10 uM after 20 hrs by luciferase reporter gene assay. Format: cell-based. The procedure, abridged: as §2

The species entered for data set [6] is Mus musculus. Briefly: Activation of LXR in mouse 3T3L1 preadipocytes assessed as decrease in triglyceride level at 1 to 10 uM for 3 days measured on day 6. Format: cell-based. Put shortly: as §1

Turning to `Cc1cc2c(c(C)c1CCO)C(=O)[C@@H](C)[C@@H]2O`, the Activity result in data set [1] is “Dose-dependent effect”. Besides, in data set [2], the result was Active. The viability at 24 h, 10 µM in data set [3] is 100%.
Regarding `Cc1cc2c(c(CO)c1CCO)C(=O)[C@](C)(CO)[C@@H]2O`, the viability at 24 h, 10 µM in data set [3] was determined as 100%.
Take `Cc1cc2c(c(C)c1CCO[C@@H]1O[C@H](CO)[C@@H](O)[C@H](O)[C@H]1O)C(=O)[C@@H](C)[C@@H]2O`: the viability at 24 h, 10 µM in data set [3] came out at 100%.
As for `Cc1cc2c(c(CO)c1CCO)C(=O)[C@@](C)(O)C2=O`, the viability at 24 h, 10 µM in data set [3] was 100%.
The same measure, in the same setting: for `Cc1cc2c(c(C)c1CCO[C@@H]1O[C@H](CO)[C@@H](O)[C@H](O)[C@H]1O)C(=O)[C@H](C)[C@@H]2O` the value was 100%.
Still for that read-out and setting: for `C=C1[C@@H]2CC[C@H]3[C@]4(C)C[C@H](O)CC(C)(C)[C@H]4CC[C@]3(C2)[C@H]1O` the value was 100%; for `Cc1cc2c(c(C)c1CCO)C(=O)[C@H](C)[C@@H]2O`, 100%; for `Cc1cc2c(c(C)c1CCO[C@@H]1O[C@H](CO)[C@@H](O)[C@H](O)[C@H]1O)C(=O)C(C)(C)[C@H]2O`, 100%.
Take `Cc1cc2c(c(CO)c1CCO)C(=O)[C@H](C)[C@@H]2O`: the viability at 24 h, 10 µM in data set [3] came to 100%.
With `Cc1cc2c(c(C)c1CCO)C(=O)[C@@](C)(O)[C@@H]2O`, the viability at 24 h, 10 µM in data set [3] is 100%.
For `Cc1cc2c(c(CO)c1CCO)C(=O)[C@@H](C)[C@@H]2O`, in data set [3], the viability at 24 h, 10 µM was 100%.
Take `O=C(O)Cc1cccc(OCCCN(Cc2cccc(C(F)(F)F)c2Cl)CC(c2ccccc2)c2ccccc2)c1`: the result in data set [4] and in data set [5] was Active.
For `CC1(C)C[C@@H](O)C[C@]2(C)[C@@H]1[C@H](O)C[C@@]13C[C@@](O)(CC[C@H]12)[C@](C)(O)C3`, in data set [1], the Activity result was “Dose-dependent effect”. For the same molecule, the outcome in data set [2] was Active. In data set [3], the viability at 24 h, 10 µM amounted to 100%.
Take `Cc1cc2c(c(C)c1CCO)C(=O)[C@](C)(CO)[C@@H]2O`: in data set [3], the viability at 24 h, 10 µM amounted to 100%.
As for `Cc1c(CCO)c(CO)cc2c1C(=O)[C@H](C)[C@@H]2O`, the outcome in data set [4], in data set [2] and in data set [5] was Active. Also, the Activity entry in data set [1] was “Dose-dependent effect”. For the same molecule, in data set [3], the viability at 24 h, 10 µM was 100%.
As to `C=C1[C@@H]2CC[C@H]3[C@]4(C)C[C@H](O)CC(C)(C)[C@H]4[C@H](O)C[C@]3(C2)[C@H]1O`, the viability at 24 h, 10 µM in data set [3] is 100%.
The same measure, in the same setting: then `C=C1[C@@H]2CC[C@H]3[C@]4(C)C[C@H](O[C@@H]5O[C@H](CO)[C@@H](O)[C@H](O)[C@H]5O)CC(C)(C)[C@H]4CC[C@]3(C2)[C@H]1O`, with 100%.
For `COc1ccc2cc3[n+](cc2c1OC)CCc1cc2c(cc1-3)OCO2`, in data set [6], the result was Active.
On to `CC1(C)C[C@@H](O[C@@H]2O[C@H](CO)[C@@H](O)[C@H](O)[C@H]2O)C[C@]2(C)[C@@H]1CC[C@@]13C[C@@H](CC[C@H]12)[C@](C)(O)C3`, for which, in data set [3], the viability at 24 h, 10 µM was 100%.
As for `Cc1cc2c(c(C)c1CCO)C(=O)C(C)(C)[C@@H]2O`, in data set [3], the viability at 24 h, 10 µM turned out to be 100%.
Same read-out and setting: for `Cc1cc2c(c(C)c1CCO)C(=O)[C@](C)(O)[C@@H]2O` the value was 100%.
Turning to `CC1(C)C[C@@H](O)C[C@]2(C)[C@@H]1[C@H](O)C[C@@]13C[C@@H](CC[C@H]12)[C@](C)(O)C3`, the Activity result in data set [1] is “Dose-dependent effect”. The outcome in data set [2] was Active. The viability at 24 h, 10 µM in data set [3] is 100%.
`Cc1c(CCO)c(CO)cc2c1C(=O)[C@@H](C)[C@@H]2O`: the viability at 24 h, 10 µM in data set [3] was found to be 100%.
On the same count and under the same terms, then `CC1(C)C[C@@H](O)C[C@]2(C)[C@@H]1CC[C@@]13C[C@@H](CC[C@@H]21)[C@@](O)(CO)[C@@H]3O`, with 100%.
